Yeast fitness data for 14 variants are collected here from the RNAGym collection of RNA variant scans (doi:10.1126/science.aae0568).

B1: tRNA (parent)
chain: GUUCCGUUGGCGUAAUGGUAACGCGUCUCCCUCCUAAGGAGAAGACUGCGGGUUCGAGUCCCGUACGGAACG

Variants at the floor of the assay were thinned out.

In the series the parent is B1. The experiment in a line: yeast fitness relative to wild type (ratio to wild type); higher = fitter; tRNA-Arg(CCU), competitive growth, 37 C, YPD. In a few lines:
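Gene amplicons from the start population and from each of six end populations were read by 100-nucleotide paired-end sequencing. Those end populations came from pooled Saccharomyces cerevisiae strains carrying tRNA-Arg(CCU) gene variants at the native locus, competed in YPD at 37°C for 24 hours. Fitness relative to wild type was worked out from changes in genotype frequencies. Genotypes needed ≥ 100 starting reads, and estimates < 0.5 were set to 0.5.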
In the case of G67U A69U, the yeast fitness was 0.887.
As to C66U A70U, the yeast fitness came to 0.923.
On to G67U G68C, for which the yeast fitness worked out at 0.773.
Under A65U G67C stands 0.64; under A65U C66U, 0.818; under C66A G68A, 0.695.
As for G68U A69C, the yeast fitness stood at 0.817.
With G67C the figure was 0.986.
With G67A the figure was 0.951.
With G67U the figure was 0.918.
As for G67A G68C, the yeast fitness is 0.819.
Turning to C66G G67U, the yeast fitness was found to be 0.63.
As to C66G G67C, the yeast fitness is 0.733.
G67C G68U: the yeast fitness came to 0.676.
